The source of these data is ChEMBL document CHEMBL4396885, “Thioether-based 2-aminobenzamide derivatives: Novel HDAC inhibitors with potent in vitro and in vivo antitumor activity” (Eur J Med Chem, 2019).

The test system of series [1] is A549. Nature of the series: Induction of apoptosis in human A549 cells assessed as early apoptotic cells at 2 uM after 48 hrs by Annexin V-FITC/propidium iodide staining based flow cytometry (reference value: 1.19%). In kind it is functional. A digest of the protocol:
(§1)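 A549 seeded 4×10⁶ cells/well, dosed after 12 h with compound at various concentrations, harvested after 48 h. Resuspended in annexin-binding buffer, stained with Annexin V-FITC and propidium iodide for 15 min in the dark, analysed by flow cytometry; means of three separate experiments.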

The subject of series [2] is A549. Description: Antiproliferative activity against human A549 cells assessed as decrease in cell viability after 72 hrs by CCK-8 assay. Type of series: functional, cell-based. The conditions noted are these: A549, 72 h. A digest of the protocol:
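Cells grown to 70–85% confluence (A375, A549, HCT116 in RPMI1640; HeLa, SMMC7721 in DMEM; 10% FBS, 37 °C, 5% CO2), seeded 4000/well, dosed after 12 h across a concentration range, incubated 72 h, then CCK-8 for 1 h; absorbance at 450 nm. IC50 as mean ± SD of three separate experiments.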

A further series deals with HeLa. Description: Antiproliferative activity against human HeLa cells assessed as growth inhibition at 2 uM after 72 hrs by CCK-8 assay relative to control. In kind it is functional. The conditions noted are these: read-out: GI.
The test system of series [3] is A549. Nature of the series: Cell cycle arrest in human A549 cells assessed as accumulation of cells at S phase at 1 uM after 48 hrs by propidium iodide staining-based flow cytometry (reference value: 12.83%). Type of series: functional.
The subject of series [4] is A549. Description: Induction of apoptosis in human A549 cells assessed as late apoptotic cells at 0.5 uM after 48 hrs by Annexin V-FITC/propidium iodide staining based flow cytometry (reference value: 0.637%). In kind it is functional. A digest of the protocol: as §1
Series [5] concerns A549. Description: Antiproliferative activity against human A549 cells assessed as growth inhibition at 8 uM after 72 hrs by CCK-8 assay relative to control. To be noted: A549, 72 h, read-out: GI. In kind it is functional.
The test system of series [6] is A549. Nature of the series: Cell cycle arrest in human A549 cells assessed as accumulation of cells at G0/G1 phase at 0.5 uM after 48 hrs by propidium iodide staining-based flow cytometry (reference value: 73.35%). In kind it is functional.
In series [7] the test system is A549. Nature of the series: Induction of apoptosis in human A549 cells assessed as necrotic cells at 1 uM after 48 hrs by Annexin V-FITC/propidium iodide staining based flow cytometry (reference value: 0.135%). In kind it is functional. A digest of the protocol: as §1
The subject of series [8] is A549. Nature of the series: Induction of apoptosis in human A549 cells assessed as necrotic cells at 2 uM after 48 hrs by Annexin V-FITC/propidium iodide staining based flow cytometry (reference value: 0.135%). Type of series: functional. A digest of the protocol:
as §1

Series [9] concerns A549. Description: Induction of apoptosis in human A549 cells assessed as necrotic cells at 0.5 uM after 48 hrs by Annexin V-FITC/propidium iodide staining based flow cytometry (reference value: 0.135%). Type of series: functional. A digest of the protocol:
as §1

The test system of series [10] is A-375. Description: Antiproliferative activity against human A375 cells assessed as growth inhibition at 8 uM after 72 hrs by CCK-8 assay relative to control. In kind it is functional. The conditions noted are these: A-375, 72 h, read-out: GI.
Series [11] concerns A549. Description: Inhibition of colony formation in human A549 cells incubated for 10 to 14 days by crystal violet staining based assay. Type of series: functional, cell-based. The method, boiled down: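 A549 seeded 3000 cells/well, treated after 12 h at 0.5, 1 and 2 µM, grown 10–14 days, fixed in 4% paraformaldehyde for 15 min and stained with 0.1% crystal violet.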
The test system of series [12] is A549. Description: Cell cycle arrest in human A549 cells assessed as accumulation of cells at G2/M phase at 2 uM after 48 hrs by propidium iodide staining-based flow cytometry (reference value: 13.62%). In kind it is functional.
Series [13] relates to A-375. Nature of the series: Antiproliferative activity against human A375 cells assessed as growth inhibition at 2 uM after 72 hrs by CCK-8 assay relative to control. In kind it is functional. The conditions noted are these: A-375, 72 h, read-out: GI.
The nature of series [14]: AUC (0 to t) in ICR mouse at 4 mg/kg, iv after 0.08 to 24 hrs by LC-MS/MS analysis. Type of series: ADME, organism-based. The conditions noted are these: in vivo. Set-up: time upper 24 hr, dose 4 mg/kg, time lower 0.08 hr, route intravenous. A digest of the protocol:
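Male ICR mice (29.7~37.4 g), single iv dose 4 mg/kg in DMSO:40% SBE-β-CD 20:80 (v/v). Retro-orbital blood at 0.08–24 h into EDTA-K2 tubes; plasma protein-precipitated with acetonitrile containing internal standards, analysed by LC-MS/MS; n=3 per time point; noncompartmental analysis.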

For series [15], the system named is A549. Nature of the series: Induction of apoptosis in human A549 cells assessed as viable cells at 0.5 uM after 48 hrs by Annexin V-FITC/propidium iodide staining based flow cytometry (reference value: 98%). To be noted: A549, 48 h, read-out: Activity. Type of series: functional. A digest of the protocol:
as §1

The test system of another series is SMMC-7721. Nature of the series: Antiproliferative activity against human SMMC7721 cells assessed as growth inhibition at 2 uM after 72 hrs by CCK-8 assay relative to control. The conditions noted are these: SMMC-7721, 72 h, read-out: GI. In kind it is functional.

On to `COc1ccc(SCc2ccc(C(=O)Nc3ccccc3N)cc2)cc1`, for which the Activity amounted to 5.65% in the series on A549 [1]; 20.63% with A549 [3]; 15% in the series with A549 [4]; 64.38% in the series on A549 [6]; 1.5% in the series with A549 [7]; 20.3% in the series on A549 [8]. In addition, the Activity with A549 [9] came to 13.8%; in the series on A549 [12] it was 48.06%. For the same compound, the IC50 in the series with A549 [2] was found to be 2.57 µM. Moreover, the inhibition of growth at 2 µM in the series with HeLa was determined as 35%; in the series with A-375 [13] it was 10.2%; in the series with SMMC-7721, 33.1%. Besides, the inhibition of growth at 8 µM in the series on A549 [5] is 70.7%; in the series with A-375 [10], 81.8%. Besides, the inhibition entry with A549 [11] was “Dose-dependent effect”. The same compound registered an AUC(0-t) in series [14] of 737 ng·h/mL. The viability at 0.5 µM with A549 [15] is 66%.

`CCc1ccc(SCc2ccc(C(=O)Nc3ccccc3N)cc2)cc1`: the Activity in the series with A549 [1] is 6.55%; with A549 [3], 9.74%; in the series on A549 [4] it was 7.08%; with A549 [6], 33.89%; with A549 [7], 8.44%; with A549 [8], 13.2%. For the same compound, the Activity with A549 [9] worked out at 1.14%; in the series on A549 [12], 66.48%. Also, the IC50 with A549 [2] worked out at 3.04 µM. For the same compound, the inhibition of growth at 2 µM came out at 30.8% in the series on HeLa, 19.6% with A-375 [13] and 25.7% in the series on SMMC-7721. In addition, the inhibition of growth at 8 µM in the series on A549 [5] worked out at 91.4%; in the series with A-375 [10], 71.1%. The inhibition result in the series on A549 [11] was “Dose-dependent effect”. In series [14], this compound had an AUC(0-t) of 868 ng·h/mL. In addition, the viability at 0.5 µM in the series with A549 [15] came to 80.8%.
